Common to all, as to assay type: functional
One assay relates to MCF7. Nature of the assay: Cytotoxicity against human MCF7 cells after 48 hrs. Conditions: MCF7, 48 h. An outline of the steps: (§1)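 Adherent cells kept in RPMI-1640 with 5% heat-inactivated FBS, 2 mM glutamine and 50 µg/mL gentamycin at 37 °C, 5% CO2. Plated at 1.5 × 10⁵ cells/mL, attached overnight, then given five concentrations (maximum 150 µM; DMSO stocks diluted in medium) for 48 h. Fixed in situ, SRB-stained, absorbance at 492 nm. GI50 (50% inhibition of net growth) taken from dose–response curves.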

The next assay has as its system NCI-H460. Nature of the assay: Cytotoxicity against human NCI-H460 cells after 48 hrs. The settings on record: NCI-H460, 48 h. Summed up:
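Adherent cells kept in RPMI-1640 with 5% heat-inactivated FBS, 2 mM glutamine and 50 µg/mL gentamycin at 37 °C, 5% CO2. Plated at 7.5 × 10⁴ cells/mL, attached overnight, then given five concentrations (maximum 150 µM; DMSO stocks diluted in medium) for 48 h. Fixed in situ, SRB-stained, absorbance at 492 nm. GI50 (50% inhibition of net growth) taken from dose–response curves.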

The subject of a further assay is SF-268. As to the kind of experiment: Cytotoxicity against human SF268 cells after 48 hrs. The settings on record: SF-268, 48 h. An outline of the steps:
as §1

Consider `CN(C)/N=C/c1ccc(C2=CC(=O)C=CC2=O)o1`, for which the GI50 worked out at 33.5 µM with MCF7, 148 µM in the assay with NCI-H460 and 100 µM with SF-268.
In the same order, the values of `CN(C)/N=C/c1ccc(C2=CC(=O)c3ccccc3C2=O)o1` are 7.7 µM, 6.8 µM and 6.5 µM.
In the same order, the values of `COC1=CC(=O)C(c2ccc(/C=N/N(C)C)o2)=CC1=O` are 8.2 µM, 27.2 µM and 9.1 µM.
The corresponding values for `CCCCSc1c(O)ccc(O)c1C(C)=O` are 29.2 µM, 63.3 µM and 27.5 µM.
Turning to `COc1cccc2c1C(=O)c1c(O)c3c(c(O)c1C2=O)C[C@@](O)(C(=O)CO)C[C@@H]3O[C@H]1C[C@H](N)[C@H](O)[C@H](C)O1` [DOXORUBICIN], the values for the concentration for 50% growth inhibition (GI50) with MCF7, with NCI-H460 and in the assay on SF-268 were 0.0428 µM, 0.094 µM and 0.093 µM, respectively.
Consider `O=Cc1ccc(-c2c(O)ccc(O)c2C=O)o1`, for which the GI50 in the assay on MCF7 amounted to 20.3 µM; in the assay with NCI-H460, 80.2 µM; in the assay on SF-268, 35.8 µM.
In the same order, the values of `CN(C)/N=C/c1ccc(C2=C(Cl)C(=O)c3ccccc3C2=O)o1` are 8.1 µM, 10.9 µM and 9.3 µM.
In the same order, the values of `CN(C)/N=C/c1ccc(-c2c(O)ccc(O)c2C=O)o1` are 29.4 µM, 93 µM and 38.3 µM.
As to `O=Cc1c(O)ccc(O)c1Cl`, the GI50 came out at 15.6 µM in the assay with MCF7, 122 µM with NCI-H460 and 18.8 µM in the assay on SF-268.

By GI50 is commonly meant the concentration that inhibits growth by half. A higher GI50 goes with lower sensitivity of the cells.
